Assay results as given in ChEMBL document CHEMBL4396881, “Improved Th17 Selectivity of α-Galactosylceramide via Noncovalent Interactions with Diether Moiety” (ACS Med Chem Lett, 2019).
Active and inactive are the calls of the source.

Key:
Format in all cases: functional
Mus musculus [1] = species: Mus musculus; assay: Stimulation of cytokine secretion in C57BL/6 mouse HMNCs assessed as increase in IL-17 secretion at 25 nM measured after 72 hrs by ELISA
Mus musculus [2] = species: Mus musculus; assay: Stimulation of cytokine secretion in C57BL/6 mouse HMNCs assessed as increase in IL-2 secretion at 25 nM measured after 24 hrs by ELISA
Summary of the method: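 Mouse hepatic mononuclear cells were exposed to the α-GalCer analogues. IL-2 secretion was read 24 h after treatment. Results were expressed as relative activity, mean ± SEM, from n = 3 biological replicates.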

Mus musculus [3] = species: Mus musculus; assay: Stimulation of cytokine secretion in C57BL/6 mouse HMNCs assessed as increase in IL-4 secretion at 25 nM measured after 72 hrs by ELISA
Mus musculus [4] = species: Mus musculus; assay: Stimulation of cytokine secretion in C57BL/6 mouse HMNCs assessed as increase in IFN gamma secretion at 25 nM measured after 72 hrs by ELISA
Mus musculus [5] = species: Mus musculus; assay: Antiinflammatory activity in C57BL/6 mouse HMNCs assessed as reduction in IL-17 secretion at 5 to 125 nM
Mus musculus [6] = species: Mus musculus; assay: Stimulation of cytokine secretion in C57BL/6 mouse HMNCs assessed as increase in IL-17 secretion at 5 to 125 nM measured after 72 hrs by ELISA
Mus musculus [7] = species: Mus musculus; assay: Stimulation of cytokine secretion in C57BL/6 mouse HMNCs assessed as increase in IL-17 secretion measured after 72 hrs by ELISA

Measured: Activity

CCCCCCCCCCCCCC[C@@H](O)[C@@H](O)[C@H](CO[C@H]1O[C@H](CO)[C@H](O)[C@H](O)[C@H]1O)NC(=O)CCCCCCCCCCCOCCCCCCCCCOCCC
active: Mus musculus [1] | Mus musculus [2] | Mus musculus [3] | Mus musculus [4]

CCCCCCCCCCCCCC[C@@H](O)[C@@H](O)[C@H](CO[C@H]1O[C@H](CO)[C@H](O)[C@H](O)[C@H]1O)NC(=O)CCCCCCCCCCCCCCCCOCCCCOCCC
active: Mus musculus [1] | Mus musculus [2] | Mus musculus [3] | Mus musculus [5] | Mus musculus [6] | Mus musculus [4]

CCCCCCCCCCCCCC[C@@H](O)[C@@H](O)[C@H](CO[C@H]1O[C@H](CO)[C@H](O)[C@H](O)[C@H]1O)NC(=O)CCCCCCCCCCCCCCCCOCCCCCOCC
active: Mus musculus [1] | Mus musculus [2] | Mus musculus [3] | Mus musculus [4]

CCCCCCCCCCCCCC[C@@H](O)[C@@H](O)[C@H](CO[C@H]1O[C@H](CO)[C@H](O)[C@H](O)[C@H]1O)NC(=O)CCCCCCCCCCCCOCCCCCCCCCOCC
active: Mus musculus [1] | Mus musculus [2] | Mus musculus [3] | Mus musculus [7] Dose-dependent effect | Mus musculus [4]

CCCCCCCCCCCCCCCCCCCCCCCCCC(=O)N[C@@H](CO[C@H]1O[C@H](CO)[C@H](O)[C@H](O)[C@H]1O)[C@H](O)[C@H](O)CCCCCCCCCCCCCC
active: Mus musculus [3] | Mus musculus [4]

CCCCCCCCCCCCCC[C@@H](O)[C@@H](O)[C@H](CO[C@H]1O[C@H](CO)[C@H](O)[C@H](O)[C@H]1O)NC(=O)CCCCCCCCCCCOCCCCCCCCCCOCC
active: Mus musculus [1] | Mus musculus [2] | Mus musculus [3] | Mus musculus [7] Dose-dependent effect | Mus musculus [4]

CCCCCCCCCCCCCC[C@@H](O)[C@@H](O)[C@H](CO[C@H]1O[C@H](CO)[C@H](O)[C@H](O)[C@H]1O)NC(=O)CCCCCCCCCCCCCCOCCCCCCOCCC
active: Mus musculus [1] | Mus musculus [2] | Mus musculus [3] | Mus musculus [4]

CCCCCCCCCCCCCC[C@@H](O)[C@@H](O)[C@H](CO[C@H]1O[C@H](CO)[C@H](O)[C@H](O)[C@H]1O)NC(=O)CCCCCCCCCCCCOCCCCCCCCOCCC
active: Mus musculus [1] | Mus musculus [2] | Mus musculus [3] | Mus musculus [4]

CCCCCCCCCCCCCC[C@@H](O)[C@@H](O)[C@H](CO[C@H]1O[C@H](CO)[C@H](O)[C@H](O)[C@H]1O)NC(=O)CCCCCCCCCCCCCCOCCCCCCCOCC
active: Mus musculus [1] | Mus musculus [2] | Mus musculus [3] | Mus musculus [4]
